Tests used:
[1] = Induction of heme alkylation of Fe(II) heme assessed as loss of heme at 10 uM in presence of 50% ACN-H2O with excess sodium dithionite under argon at 20 degC by spectrophotometry
Procedure, shortened: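 Fe(II) heme (10 μM final; hemin reduced by excess sodium dithionite) in 50% ACN-water under continuous argon, 20°C, stirred; reaction started with peroxide at 10 μM final. Soret absorbance (418 nm) read every 0.1 s, converted to heme concentration via linear calibration (ε = 1.26 × 10⁵ M⁻¹ cm⁻¹); heme loss measured at completion (t = 30 s). n = 3.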

Plasmodium falciparum = test: Antimalarial activity against chloroquine-resistant Plasmodium falciparum K1; type: functional, organism-based
[2] = Induction of heme alkylation of Fe(II) heme assessed as adduct A472 absorbance change at completion of reaction at 10 uM in presence of 50% ACN-H2O with excess sodium dithionite under argon at 20 degC by spectrophotometry
Procedure, shortened: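 Reduced heme made from hemin (10 μM final) in 50% ACN-water (from 0.5 mM stock in 0.1 M NaOH) with excess sodium dithionite, argon-purged sealed cell, stirred at 20°C; peroxide added to 10 μM final. Product formation followed as A472, normalized to initial 418 nm heme absorbance; taken at completion (t = 30 s). n = 3.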

| SMILES | inhibition [1] [%] | IC50 (Plasmodium falciparum) [nM] | deltaA [2] |
| --- | --- | --- | --- |
| C[C@@]1(c2ccccc2)OOC2(O1)C1CC3CC(C1)CC2C3 (stereo partly drawn) | 67 | 10 | 0.63 |
| C[C@H]1[C@@H](O)O[C@@H]2O[C@@]3(C)CC[C@H]4[C@H](C)CC[C@@H]1[C@@]24OO3 [ARTENIMOL] | 28 | 0.77 | 0.22 |
| C1CCC2(CC1)OOC1(CCCCC1)O2 | 17 | – | 0.03 |
| C1CCC2(CC1)OOC1(O2)C2CC3CC(C2)CC1C3 (stereo not drawn) | 86 | 3.8 | 0.84 |
| CC(C)(C)[C@H]1CC[C@]2(CC1)OO[C@]1(O2)C2CC3CC(C2)CC1C3 | 34 | 200 | 0.25 |
| c1ccc([C@H]2CC[C@]3(CC2)OO[C@]2(O3)C3CC4CC(C3)CC2C4)cc1 | 77 | 6.5 | 0.79 |
| OC[C@H]1CC[C@@]2(CC1)OO[C@@]1(O2)C2CC3CC(C2)CC1C3 | 83 | 2.6 | 0.78 |
| CO[C@H]1O[C@@H]2O[C@@]3(C)CC[C@H]4[C@H](C)CC[C@@H]([C@H]1C)[C@@]24OO3 | 24 | – | – |
| O=C1C2CC3CC1CC(C2)[C@]31OO[C@@]2(CCCCC2)O1 | 61 | 20 | 0.57 |
| CC1(C)CC[C@]2(CC1)OO[C@]1(O2)C2CC3CC(C2)CC1C3 | 82 | 7.9 | 0.77 |
| O=S(=O)(O)OC[C@H]1CC[C@]2(CC1)OO[C@]1(O2)C2CC3CC(C2)CC1C3 | 81 | 250 | 0.85 |
| C[C@@H]1CC[C@H]2[C@@H](C)C(=O)O[C@@H]3O[C@@]4(C)CC[C@@H]1[C@]32OO4 | 15 | – | 0.12 |
| O=C(O)[C@H]1CC[C@]2(CC1)OO[C@]1(O2)C2CC3CC(C2)CC1C3 | 74 | 49 | 0.89 |
| C1CC[C@]2(CC1)OO[C@]1(O2)C2CCCC1CCC2 | 9 | 340 | 0.03 |
| c1ccc([C@@H]2OOC3(O2)C2CC4CC(C2)CC3C4)cc1 (stereo partly drawn) | 16 | 1500 | 0.13 |
| OC[C@H]1CC[C@]2(CC1)OO[C@]1(O2)C2CC3CC(C2)CC1C3 | 83 | 2.8 | 0.89 |
| O=C1CCC2(CC1)OOC1(O2)C2CC3CC(C2)CC1C3 (stereo not drawn) | 81 | 1.7 | 0.88 |
| CC(C)(N)CNC(=O)C[C@H]1CC[C@]2(CC1)OO[C@]1(O2)C2CC3CC(C2)CC1C3 | 83 | – | 0.89 |
| c1ccc(C2(c3ccccc3)CCC3(CC2)OOC2(O3)C3CC4CC(C3)CC2C4)cc1 (stereo not drawn) | 11 | – | 0.1 |
| CCC[C@H]1CC[C@]2(CC1)OO[C@]1(O2)C2CC3CC(C2)CC1C3 | 85 | 3.6 | 0.8 |
| O=C(O)C[C@H]1CC[C@]2(CC1)OO[C@]1(O2)C2CC3CC(C2)CC1C3 | 83 | 110 | 0.87 |
| C[C@H]1[C@H](OC(=O)CCC(=O)O)O[C@@H]2O[C@@]3(C)CC[C@H]4[C@H](C)CC[C@@H]1[C@@]24OO3 [ARTESUNATE] | 44 | 3.2 | 0.39 |
| NC[C@H]1CC[C@]2(CC1)OOC1(O2)C2CC3CC(C2)CC1C3 (stereo partly drawn) | 83 | – | 0.87 |
| Clc1ccc([C@H]2CC[C@]3(CC2)OO[C@]2(O3)C3CC4CC(C3)CC2C4)cc1 | 84 | 20 | 0.84 |
| CC(C)(O)[C@H]1CC[C@]2(CC1)OO[C@]1(O2)C2CC3CC(C2)CC1C3 | 30 | 210 | 0.23 |

From ChEMBL document CHEMBL1255309, “Relationship between antimalarial activity and heme alkylation for spiro- and dispiro-1,2,4-trioxolane antimalarials” (Antimicrob Agents Chemother, 2008)
